Reference: ChEMBL document CHEMBL5653605, “Reduced VEGF production, angiogenesis, and vascular regrowth contribute to the antitumor properties of dual mTORC1/mTORC2 inhibitors” (Cancer Res, 2011)

Tested on: Pancreatic islet cell carcinoma
Test: Antivascular activity against pancreatic islet cell carcinoma in RIP-Tag2 mouse assessed as reduction in vascular sprouts at 75 mg/kg, po bid administered via gavage and measured after 7 days by immunohistochemical staining based fluorescence microscopic analysis relative to control
Format: functional
Parameters: scale not given: the % may be the effect or the level left
Conditions: time 7 day
Method in brief: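 For 7 days, RIP-Tag2 mice, 9–10 weeks old, received 75 mg/kg gavage BID, 200 mg/kg gavage QD, or 20 mg/kg ip QD. Perfusion-fixed tumors cut at 60–80 µm and stained for CD31 and type IV collagen basement membrane. Vessel area density from fluorescence images with threshold 30–50; sprouts and empty basement membrane sleeves examined by confocal microscopy. 3–8 mice/group; ANOVA, Fisher PLSD.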

Nc1nccn2c1c(-c1cc3cccc(Cl)c3[nH]1)nc2[C@H]1CC[C@H](C(=O)O)CC1
Activity: 54%
